Measured values reported in ChEMBL document CHEMBL5096237, “Orally Bioavailable Prodrugs of ψ-GSH: A Potential Treatment for Alzheimer's Disease” (J Med Chem, 2022).
Calls of active or inactive are those of the source. The calls are words filed in the database; no cut-off is given here.

Experiments:
[1] = Stability in CD-1 mouse assessed as half life at intestinal phase of gastrointestinal tract at 1 uM measured upto 240 mins by LC-MS/MS analysis; assay type: ADME; settings: for t1/2: mouse, 4 h, 1 µM
Method in brief: (§1)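 Compound at 1 μM final was incubated at 37 °C in plasma, brain homogenate, liver homogenate, simulated gastric fluid or simulated intestinal fluid. Aliquots taken at 0, 5, 15, 30, 60, 120 and 240 min were quenched with 3 volumes of acetonitrile containing 1% formic acid and centrifuged. Supernatants were analyzed by HPLC-UV (254 nm, after Fmoc-Cl derivatization) and/or LC-MS/MS to derive t1/2.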

[2] = Stability in CD-1 mouse plasma assessed as half life at 1 uM measured upto 240 mins by LC-MS/MS analysis; assay type: ADME, cell-free; settings: for t1/2: mouse, 4 h, 1 µM; for half-life at 1 µM: CD-1, mouse; method in brief: as §1
[3] = Stability in CD-1 mouse assessed as half life at gastric phase of gastrointestinal tract at 1 uM measured upto 240 mins by LC-MS/MS analysis; assay type: ADME; settings: for t1/2: mouse, 4 h, 1 µM; method in brief: as §1
[4] = Reversal of resistant against po dosed Abeta1-42 induced cognitive impairment in mouse assessed as reduction in repetitive arm entries (reference value: 3.22+/-0.27); assay type: organism-based; settings: in vivo
[5] = tested on: Mus musculus; experiment: Anti-alzheimer activity against oral dosed mouse brain assessed as reduction in AGE level by immunohistochemical analysis; assay type: functional, organism-based
[6] = Stability in CD-1 mouse plasma at 250 mg/kg, po at 1 uM measured after 6 hrs by LC-MS/MS analysis; assay type: ADME, organism-based; settings: in vivo
[7] = Stability in CD-1 mouse liver homogenate assessed as half life at 1 uM measured upto 240 mins by LC-MS/MS analysis; assay type: ADME, tissue-based
Method in brief: (§2)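 Compound at 1 μM final was incubated at 37 °C in plasma, brain homogenate, liver homogenate, simulated gastric fluid or simulated intestinal fluid. Supernatants were analyzed by HPLC-UV (254 nm, after Fmoc-Cl derivatization) and/or LC-MS/MS to derive t1/2.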

[8] = species on record: Mus musculus; experiment: Anti-alzheimer activity against A-beta injected mouse assessed as reduction in microglial activation in dentate gyrase region by GFAP staining based analysis; assay type: functional, organism-based; settings: in the assay text read “Iba1 staining” for “GFAP staining”
Method in brief: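 C57BL/6 mice were dosed with compound at 250 mg/kg once daily for 12 days; Aβ1–42 oligomers were given i.c.v. on day 4. Half-brains were fixed in 4% PFA for 24 h and sucrose-cryoprotected. 40 μm coronal sections, every 12th (4–6 sections), were immunostained for GFAP (astrocytes) or Iba1 (microglia) by ABC/DAB after antigen retrieval. Stained area fraction in dorsal hippocampus or dentate gyrus was measured stereologically at ×40.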

[9] = tested on: Mus musculus; experiment: Anti-alzheimer activity against APP/PS1 mouse model assessed as increase in spatial memory development at 500 mg/kg, po measured after 4 days by Morris water maze test; assay type: functional, organism-based; settings: time 4.0 day
[10] = Reversal of resistant against ip dosed Abeta1-42 induced cognitive impairment in mouse assessed as reduction in repetitive arm entries (reference value: 3.22+/-0.27); settings: in vivo
[11] = tested on: Mus musculus; experiment: Anti-alzheimer activity against oral dosed mouse brain assessed as restoration of reduced GSH level by […]; assay type: functional, organism-based
Method in brief: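 Brains from the i.c.v. Aβ1–42 mice were homogenized and deproteinized with metaphosphoric acid. After neutralization, samples were diluted in 50 mM MES (pH 6.0, 1 mM EDTA). GSH was measured by enzymatic recycling with DTNB, reading TNB absorbance at 412 nm.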

[12] = tested on: Mus musculus; experiment: Anti-alzheimer activity against APP/PS1 mouse model assessed as reduction in insoluble Abeta1-42 at 500 mg/kg, po […] by ELISA assay relative to control; assay type: functional; parameters: scale not given: the % may be the effect or the level left
Method in brief: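 APP/PS1 mice, 3–4 months old, were gavaged with ψ-GSH 500 mg/kg or saline three times weekly for 12 weeks. Insoluble brain Aβ1–42 was quantified by sandwich ELISA and expressed as % of saline-treated APP/PS1 mice.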

[13] = tested on: Mus musculus; experiment: Anti-alzheimer activity against APP/PS1 mouse model assessed as time spent in the target quadrant at 500 mg/kg, po measured after 4 days by Morris water maze test (reference value: 16.39+/-3.39%); assay type: functional; settings: time 4 day
[14] = AUC in CD-1 mouse measured in per mg of brain tissue at 500 mg/kg, ip; assay type: ADME, organism-based; parameters: dose 500 mg/kg, route ip; settings: in vivo
Method in brief: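 Male CD-1 mice, eight weeks old, N = 4 per time point. They received oral prodrug at 250 mg/kg, or ψ-GSH at 500 mg/kg i.p. for comparison. Blood and brain were taken at 2, 4 and 6 h. Brain was homogenized 1:5 (w/v) in DPBS. Plasma and homogenate were treated with 100 mM N-ethylmaleimide for 10 min at ambient temperature, deproteinized with 3% sulfosalicylic acid, then quantified by positive-ESI LC-MS/MS MRM, with ψ-GSH read as its NEM adduct.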

[15] = Stability in CD-1 mouse brain homogenate assessed as half life at 1 uM measured upto 240 mins by LC-MS/MS analysis; assay type: ADME, tissue-based; method in brief: as §2
[16] = tested on: Mus musculus; experiment: Anti-alzheimer activity against APP/PS1 mouse model assessed as escape latency at 500 mg/kg, po measured after 4 days by Morris water maze test (reference value: 6.64+/-1.58 sec); assay type: functional; settings: time 4 day

## CC(=O)SC[C@H](NC(=O)NC[C@H](N)C(=O)O)C(=O)NCC(=O)O
[1]
  t1/2: 5.02 h
[2]
  t1/2: 5.8 h
[3]
  t1/2: 28.88 h

## Cl.N[C@@H](CNC(=O)N[C@@H](CS)C(=O)NCC(=O)OC1CCCC1)C(=O)OC1CCCC1
[4]
  repetitive arm entries: 1.8
[1]
  t1/2: 5.24 h
[5]
  Activity: Active
[2]
  t1/2: 72.2 h
[3]
  t1/2: 4.87 h
[6]
  Stability: Stable

## N[C@@H](CNC(=O)N1C(=O)SC[C@H]1C(=O)NCC(=O)O)C(=O)O
[2]
  t1/2: 25.57 h

## CCOC(=O)SC[C@H](NC(=O)NC[C@H](N)C(=O)OC1CCCC1)C(=O)NCC(=O)OC1CCCC1
[2]
  t1/2: 61.32 h

## N[C@@H](CNC(=O)N[C@@H](CS)C(=O)NCC(=O)O)C(=O)O
[7]
  half-life at 1 µM: 0.02 h
[8]
  Activity: Active
[1]; CD-1, mouse, intestinal phase of gastrointestinal tract
  half-life at 1 µM: 1.28 h
[9]
  Activity: Active
[10]
  repetitive arm entries: 0.5
[2]
  half-life at 1 µM: 0.23 h
[11]
  Activity: Active
[3]; CD-1, mouse, gastric phase of gastrointestinal tract
  half-life at 1 µM: 28.8 h
[12]
  Activity: 90.8%
[13]
  Activity: 21.76%
[14]
  AUC: 8.06 nmol·h
[15]
  half-life at 1 µM: 1.51 h
[16]
  Time: 6.9 s

## CCOC(=O)SC[C@H](NC(=O)NC[C@H](N)C(=O)O)C(=O)NCC(=O)O
[1]
  t1/2: 38.5 h
[2]
  t1/2: 47.14 h
[3]
  t1/2: 27.7 h

## N[C@@H](CNC(=O)N1CSC[C@H]1C(=O)NCC(=O)O)C(=O)O
[7]
  half-life at 1 µM: 116 h
[2]
  half-life at 1 µM: 30.6 h
